Screening results (PubChem)
Shown are actives, neighbours in structure and some others; about 2.1% of the full set was active somewhere.
PKA-R2B act = PKA-R2B complex activation; P22694+P31323; PKA-R2B holoenzyme dissociation, Cy5-IP20 fluorescence polarization; R2B truncated from residue 108, S112A mutant; 0% DMSO only, 100% 113 µM cGMP; activation, % at 11.4 µM; 0.079% of 340,000 active; AID 504700;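 active = activation above a cutoff set at the mean over all compounds plus 3 SD, cut at about 18% in these data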;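 also: higher means more holoenzyme dissociation and a rise in polarization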
CDK5 p35 inh = inhibitors of human CDK5/p35 kinase. AID 488839. Recombinant CDK5/p35, ADP-Glo luminescence, 60 min. 0.01% of 330,000 active. inhibition, % at 10 µM;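 active = highest replicate inhibition of at least 50% and at least 75% of replicates reaching 50%; inconclusive = only one of the two criteria met; inactive = both criteria failed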;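 also: plate controls were DMSO neutral control for no effect and GW8510 at 10 µM for full effect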
Target sequence (Q00535 whole entry, looked up): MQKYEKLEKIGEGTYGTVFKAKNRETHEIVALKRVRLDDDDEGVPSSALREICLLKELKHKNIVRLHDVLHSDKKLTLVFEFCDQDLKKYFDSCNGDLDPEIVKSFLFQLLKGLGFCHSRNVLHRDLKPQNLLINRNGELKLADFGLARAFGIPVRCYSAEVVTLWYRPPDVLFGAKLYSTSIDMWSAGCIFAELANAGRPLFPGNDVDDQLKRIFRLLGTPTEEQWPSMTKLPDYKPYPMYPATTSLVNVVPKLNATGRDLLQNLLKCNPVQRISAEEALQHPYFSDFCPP
Target sequence (Q15078 whole entry, looked up): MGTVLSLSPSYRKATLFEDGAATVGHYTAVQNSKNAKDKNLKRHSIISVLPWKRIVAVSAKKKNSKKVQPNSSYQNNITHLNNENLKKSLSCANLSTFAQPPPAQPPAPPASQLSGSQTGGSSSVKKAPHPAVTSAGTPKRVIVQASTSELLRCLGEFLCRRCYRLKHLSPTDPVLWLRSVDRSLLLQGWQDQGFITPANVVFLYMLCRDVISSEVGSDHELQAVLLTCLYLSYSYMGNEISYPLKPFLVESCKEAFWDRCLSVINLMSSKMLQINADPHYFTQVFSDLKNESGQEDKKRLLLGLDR
SR-BI HDL uptake = blocks mouse SR-BI lipid uptake from DiI-HDL; ldlA[mSR-BI] CHO cells, DiI-HDL uptake fluorescence, 3 h; inhibition, % at 12.5 µM; 0.96% of 320,000 active;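 active = mean replicate inhibition of at least 70% and a set share of replicates each scoring 70 or more; inconclusive = meets just one of the two criteria; inactive = fails both criteria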;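 also: 0% = median of neutral control wells and 100% = median of positive control wells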
PKA-R1A act = activators of PKA-R1A complex; PKA-R1A dissociation, Cy5-IP20 fluorescence polarization; scaled: DMSO 0%, 113 µM cGMP 100%; activation, % at 11.4 µM; 0.083% of 340,000 active;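 active = percent activation above the mean of all tested compounds plus 3 SD, cut at about 19% in these data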;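 also: higher means more PKAc released from R1A so a rise in polarization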
SR-BI DiI-HDL act = enhances SR-BI lipid uptake from DiI-HDL; CHO ldlA[mSR-BI] cells, DiI-HDL uptake fluorescence, 3 h; 100 = double the neutral-control signal; activation, % at 12.5 µM; 0.096% of 320,000 active;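 active = mean replicate activation of at least 60% and every replicate at or above 60%; inconclusive = mean or all-replicate condition met, but not both; inactive = mean below 60% and not all replicates reaching 60%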;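 also: 0% = median plate neutral-control signal and 100% = twice that signal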
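material = CHO ldlA[mSR-BI] cells | medium = Ham's F12 with 0.5% BSA, HEPES 25 mM, pH 7.4 | reagent = fluorescent DiI-HDL, 10 µg/mL final | compound dosing = single-point compound dose | incubation = 3 h, 37 °C | measured by = bottom-read fluorescence, 550/595 nm | measure = HDL uptake via cellular fluorescence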
dFosB act-1 = activators of mouse delta FosB homodimer | P13346 | purified delta FosB, TAMRA-CDK5 oligo fluorescence polarization; percent of positive-control signal above neutral wells | activation, % at 25 µM | 0.99% of 340,000 active;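 active = mean activation above about 17%, with every replicate also reaching it, limit read from the data, passing the limit was not always enough; inconclusive = only one of the two conditions met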
DiI quencher = counter-screen for SR-BI lipid transfer inhibitors: DiI fluorescence quenchers; cell-free DiI-HDL fluorescence quenching, 30 min; 20% of 470 active; AID 540326; AC50, µM (top dose mostly 35 µM), for the others: top-dose activity change, negative = quenching; shares compounds with SR-BI HDL uptake;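 active = quenching, a falling signal, with AC50 below a set limit tied to the top valid dose, actives reach about 32 µM in these data; inconclusive = no clear call, values can overlap the other calls; inactive = rising signal, and the rest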
dFosB act-2 = activators of mouse delta FosB homodimer DNA binding. activation, % at 24.9 µM. purified delta FosB, TAMRA-CDK5 oligo fluorescence polarization; normalised: neutral wells 0, positive control 100. 2,400 tested, under 10 active. shares compounds with dFosB act-1;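 active = highest replicate activation at or above 34% and every replicate reaching that threshold; inconclusive = meets only one of the two criteria; inactive = meets neither criterion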;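 also: higher polarization means more probe DNA bound by delta FosB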
* marks the source's active call; other numbers are inactive results; u = inconclusive; x = no result shown.

SMILES	PKA-R2B act	CDK5 p35 inh	SR-BI HDL uptake	PKA-R1A act	SR-BI DiI-HDL act	dFosB act-1	dFosB act-2	others
O=C(OCn1nnc2ccccc2c1=O)c1ccc(F)c(S(=O)(=O)N2CCOCC2)c1	-15	x	x	-5	x	x	x
Cn1cccc1-c1nc2ccc(NC(=O)c3ccco3)cc2[nH]1	4	1	41	7	-41	-5	x
CCOC(=O)c1[nH]c2c(c1C)C(=O)CC(c1ccc(F)cc1)C2 (configuration not stated)	3	1	u	1	-72	21*	3	DiI quencher=-3%
Cn1c(O)c(/C=C2\C=Nc3ccccc32)sc1=Nc1ccc(C(=O)O)cc1	-6	0	6	-6	-6	-10	x
COc1ccc(NS(=O)(=O)c2cccc(C(=O)N/N=C/c3ccc4c(c3)OCCO4)c2)cc1	-7	1	24	1	-24	25*	-5
CCOC(=O)c1c(C)[nH]c2cc(Br)c(OC)cc12	5	0	15	-18	-15	18*	5
COc1ccc(-c2nc(CCl)cs2)cc1OC	3	1	-15	1	15	0	x
CN(C(=O)COC(=O)c1c2c(nc3ccccc13)/C(=C/c1cccc([N+](=O)[O-])c1)CCC2)C1CCS(=O)(=O)C1 (configuration not stated)	3	0	54	1	-54	17*	-2	DiI quencher=-7%
CC(Cc1ccccc1)N1C(=O)c2cccc([N+](=O)[O-])c2C1=O (configuration not stated)	15	0	-7	-1	7	-2	x
O=C(N/N=C/c1cc(Br)cs1)c1c[nH]c2ccccc12	2	1	3	-6	-3	2	x
O=C(C1CCC(CNc2nc(=S)[nH]c3ccccc23)CC1)N1CCN(c2ccc(F)cc2)CC1 (configuration not stated)	-16	2	3	-1	-3	37*	1
COc1cc(OC)c2c(-c3ccccc3)cc(=O)oc2c1C(CCN1CCCC1)c1ccc2c(c1)OCO2 (configuration not stated)	-15	0	-4	-10	4	19*	2
COc1ccc2cc(C)c3nnc(SCC(=O)Nc4nc(-c5ccccc5)cs4)n3c2c1	-8	-1	20	-9	-20	41*	2
Cc1ccc2oc(-c3ccc(NC(=O)c4ccc5c(c4)OCO5)cc3)nc2c1	3	0	60	0	-60	45*	2
COc1ccc(NC(=O)CN2CCN(CC(=O)Nc3ccc(OC)c(OC)c3)CC2)cc1	-12	-2	u	-14	-72	3	x	DiI quencher=-2%
COc1ccc(CCC(=O)Nc2ccc(-c3noc(-c4ccc(OC)c(OC)c4)n3)cc2)cc1	-2	1	101*	-5	-101	29*	3	DiI quencher=-5%
O=C(CSc1ccc(-c2nc3ccccc3[nH]2)cn1)Nc1ccc2c(c1)OCCO2	4	-1	6	0	-6	40*	6
CC(C)(C)c1ccc(/C=C/C(=O)c2ccc(NC3=NCCCS3)cc2)cc1	1	-1	19	-13	-19	31*	-2
Cc1ccc(OCc2cc(C(=O)N3CCCC(O)C3)no2)cn1 (configuration not stated)	3	1	-3	-13	3	8	x	DiI quencher=0%
O=C(c1ccc([N+](=O)[O-])cc1)N1CCOC12CCN(c1ncc(C(F)(F)F)cc1Cl)CC2	-12	-1	-3	-8	3	6	x	DiI quencher=-19%
C/C(=N\NC(=O)c1ccc2c(c1)OCO2)c1ccc(O)cc1	-5	0	x	-2	x	7	x
CN(C)S(=O)(=O)N1CCN(C(=O)N(c2ccccc2)c2ccccc2)CC1	-5	-2	u	-5	-70	4	x	DiI quencher=-2%
O=C(Cn1nnc2c(cnn2-c2ccccc2)c1=O)NCc1cccs1	2	-1	6	-4	-6	38*	5
Cc1c(CCC(=O)NCCCn2ccnc2)c(=O)oc2cc3oc4c(c3cc12)CCCC4	0	3	26	-11	-26	-1	x
CCc1ccc(NC(=O)Cn2nnc(C(=O)NCc3cccs3)c2N)cc1	-13	0	-44	-5	44	9	x
SMILES	PKA-R2B act	CDK5 p35 inh	SR-BI HDL uptake	PKA-R1A act	SR-BI DiI-HDL act	dFosB act-1	dFosB act-2	others
Cc1ccccc1NC(=O)COC(=O)CNC(=O)c1sc2ccccc2c1Cl	7	0	-11	7	11	-12	x
CCOC(=O)C(=O)Nc1nc(-c2ccc3c(c2)CCN3C(=O)C2CC2)c(C)s1	-9	-1	56	1	-56	-11	x	DiI quencher=-11%
CCNc1nc(Cl)nc(-c2cn(-c3ccccc3)c3ccccc23)n1	-5	0	72*	8	-72	22*	3	DiI quencher=4%
C=CCNC(=O)C1CC(=O)N(c2ccc(OCC(=O)Nc3ccc(Cl)c(C(F)(F)F)c3)cc2)C1 (configuration not stated)	2	-1	46	7	-46	27*	0
CC(C)Oc1ccccc1/C=N/NC(=O)c1ccc(F)cc1	-6	1	63	9	-63	-2	x
Cc1ccc([N+](=O)[O-])cc1-c1ccc(/C=C(\C#N)c2[nH]nc(N)c2C#N)o1	0	-1	-13	3	13	29*	5
COc1ccc(/C=N/NC(=O)C2c3ccccc3-c3ccccc32)cc1	-6	0	8	-10	-8	22*	0
COc1ccc(/C=C/C(=O)NCC(=O)N=Nc2c(O)[nH]c3ccc([N+](=O)[O-])cc23)cc1	-10	-4	22	10	-22	-7	x
COc1ccc(/C=N/Nc2nc(Nc3ccccc3)nc(N3CCCC3)n2)cc1	-6	2	62	-19	-62	47*	1
